The source made the active and inactive calls. The calls are words filed in the database; no cut-off is given here.
Experiments:
[1] = tested on: MCF7; assay: Cell cycle arrest in human MCF7 cells assessed as accumulation at G0/G1 phase after 30 mins by propidium iodide staining-based flow cytometric analysis; assay type: functional
How it was run: (§1)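 MCF-7 cells (10^6) were treated with compounds for 24 h alongside a methanol vehicle control. They were fixed in cold 70% methanol at 4 °C for one day, washed in PBS and permeabilised with 0.1% saponin in PBS. They were then stained with propidium iodide plus RNase (1 mg/ml) for 30 min, and DNA-content distribution was read by FACScan flow cytometry.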

[2] = tested on: Mycolicibacterium phlei; assay: Antimicrobial activity against Mycobacterium phlei assessed as inhibition at 20 ug/6 mm disk after 1 to 2 days by agar diffusion assay; assay type: functional
How it was run: (§2)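 Standard agar diffusion: 6-mm paper disks loaded with 20 µg of compound were placed on inoculated plates. Inhibition-zone diameter (mm) was read after 1 and 2 days of growth.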

[3] = tested on: Aspergillus niger; assay: Antimicrobial activity against Aspergillus niger assessed as inhibition at 20 ug/6 mm disk after 1 to 2 days by agar diffusion assay; assay type: functional; how it was run: as §2
[4] = tested on: Escherichia coli; assay: Antimicrobial activity against Escherichia coli tolC assessed as inhibition at 20 ug/6 mm disk after 1 to 2 days by agar diffusion assay; assay type: functional; how it was run: as §2
[5] = Cytotoxicity against human fibroblasts assessed as cell viability after 24 hrs incubation by MTT assay; assay type: cell-based; conditions: Fibroblast
How it was run: (§3)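 Cell lines came from DSMZ; primary human fibroblasts served as non-cancer controls. Cells were grown in medium with 10% FCS, seeded at 50,000 cells/ml, and grown 2 days at 37 °C, 10% CO2. Serial dilutions were then added for 24 h. MTT (final 0.5 mg/ml) was added for 2 h. Formazan was pelleted, PBS-washed, dissolved in isopropanol/0.4% HCl and read at 590 nm. Two parallel experiments were run. IC50 was taken as the concentration giving 50% of untreated-control absorbance.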

[6] = tested on: Saccharomyces cerevisiae; assay: Antimicrobial activity against Saccharomyces cerevisiae assessed as inhibition at 20 ug/6 mm disk after 1 to 2 days by agar diffusion assay; assay type: functional; how it was run: as §2
[7] = tested on: MCF7; assay: Cytotoxicity against human MCF7 cells assessed as cell viability after 24 hrs incubation by MTT assay; assay type: functional, cell-based; conditions: MCF7, 24 h; how it was run: as §3
[8] = tested on: Candida albicans; assay: Antimicrobial activity against Candida albicans assessed as inhibition at 20 ug/6 mm disk after 1 to 2 days by agar diffusion assay; assay type: functional; how it was run: as §2
[9] = tested on: Staphylococcus aureus; assay: Antimicrobial activity against Staphylococcus aureus assessed as inhibition at 20 ug/6 mm disk after 1 to 2 days by agar diffusion assay; assay type: functional; how it was run: as §2
[10] = tested on: A-431; assay: Cytotoxicity against human A431 cells assessed as cell viability after 24 hrs incubation by MTT assay; assay type: functional, cell-based; conditions: A-431, 24 h; how it was run: as §3
[11] = tested on: PtK2; assay: Induction of morphological changes in Potorous tridactylus PtK2 cells assessed as lysis of ER and disappearance of actin stress fiber after 24 hrs by immunofluorescence microscopy; assay type: functional, cell-based
How it was run: (§4)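 PtK2 cells were grown on coverslips and treated at semi-confluence for 24 h. Fixation was either 3.7% paraformaldehyde followed by 0.1% Triton X-100 for 5 min, or ice-cold methanol/acetone (50:50) for 10 min. ER was stained with anti-GRP94 and tubulin with anti-α-tubulin (primary and Alexa 488 secondary antibodies, 45 min each). Actin was stained with phalloidin-Alexa 594 for 45 min and nuclei with DAPI. Imaging was by fluorescence microscopy.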

[12] = tested on: Micrococcus luteus; assay: Antimicrobial activity against Micrococcus luteus assessed as inhibition at 20 ug/6 mm disk after 1 to 2 days by agar diffusion assay; assay type: functional; how it was run: as §2
[13] = Octanol-water partition coefficient, log P of the compound by HPLC analysis; assay type: physicochemical
How it was run: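 Lipophilicity was measured by reversed-phase HPLC on a Nucleosil C18 column with isocratic water/methanol (3:1) at 0.5 ml/min and UV detection at 230 and 245 nm. Dead time was set with thiourea (t0 0.728 min). Retention factor was k = (tR − t0)/t0, and log P came from a calibration against at least six reference compounds.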

[14] = tested on: Pseudomonas aeruginosa; assay: Antimicrobial activity against Pseudomonas aeruginosa assessed as inhibition at 20 ug/6 mm disk after 1 to 2 days by agar diffusion assay; assay type: functional; how it was run: as §2
[15] = Lipophilicity, log K of the compound by HPLC analysis
[16] = tested on: Klebsiella pneumoniae; assay: Antimicrobial activity against Klebsiella pneumoniae assessed as inhibition at 20 ug/6 mm disk after 1 to 2 days by agar diffusion assay; assay type: functional; how it was run: as §2
[17] = tested on: PtK2; assay: Induction of morphological changes in Potorous tridactylus PtK2 cells assessed as loss of typical shape after 24 hrs by immunofluorescence microscopy; assay type: functional, cell-based; how it was run: as §4
[18] = tested on: MCF7; assay: Cell cycle arrest in human MCF7 cells assessed as accumulation at S phase […] by propidium iodide staining-based flow cytometric analysis; assay type: functional
[19] = tested on: MCF7; assay: Cell cycle arrest in human MCF7 cells assessed as accumulation at G2/M phase after 30 mins by propidium iodide staining-based flow cytometric analysis; assay type: functional; how it was run: as §1
[20] = tested on: A-431; assay: Reduction in ROS in human A431 cells assessed as decrease in hydrogen peroxide level at 0.1 to 10 ng/ml after 1 hr by DCHFA assay; assay type: functional, cell-based
How it was run: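 A-431 cells were seeded at 10^5 per well and exposed to a range of compound concentrations for 1 h. They were then loaded with DCHFA probe for 30 min in the dark. Fluorescence was read immediately at ex/em 485/528 nm and expressed as arbitrary units per 10^5 cells.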

[21] = tested on: A-431; assay: Reduction in ROS in human A431 cells assessed as decrease in hydrogen peroxide level at 1 to 100 ng/ml after 1 hr by DCHFA assay; assay type: functional, cell-based
How it was run: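 A-431 cells (10^5 per well) were treated with a range of compound concentrations for 1 h. They were then loaded with DCHFA probe for 30 min in the dark. Fluorescence (ex 485/em 528 nm) was read immediately and expressed as arbitrary units per 10^5 cells.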

**Q.** Which Activity [1] does the source give for CC(C)(C)OC(=O)NCC(=O)OCC(=O)NCCC[Te]c1ccccc1 here?
**A.** 91.61%

**Q.** And the Retention_time?
**A.** 2.247 min

**Q.** What about the “diameter of the inhibition zone (DIZ)” value [2] of the same compound?
**A.** 14 mm

**Q.** What about the “diameter of the inhibition zone (DIZ)” value [3] of the same compound?
**A.** 0 mm

**Q.** What about the “diameter of the inhibition zone (DIZ)” value [4] of the same compound?
**A.** 12 mm

**Q.** What about the IC50 [5] of the same compound?
**A.** 19 µM

**Q.** What about the “diameter of the inhibition zone (DIZ)” value [6] of the same compound?
**A.** 0 mm

**Q.** And the IC50 [7]?
**A.** 0.3 µM

**Q.** And the “diameter of the inhibition zone (DIZ)” value [8]?
**A.** 0 mm

**Q.** And the “diameter of the inhibition zone (DIZ)” value [9]?
**A.** 16 mm

**Q.** And the IC50 [10]?
**A.** 10 µM

**Q.** What about the Activity [11] of the same compound?
**A.** Active

**Q.** What about the “diameter of the inhibition zone (DIZ)” value [12] of the same compound?
**A.** 7 mm

**Q.** And the logP [13]?
**A.** 3.83

**Q.** What about the “diameter of the inhibition zone (DIZ)” value [14] of the same compound?
**A.** 0 mm

**Q.** What about the “log K” value [15] of the same compound?
**A.** 0.32

**Q.** And the “diameter of the inhibition zone (DIZ)” value [16]?
**A.** 15 mm

**Q.** What about the Activity [17] of the same compound?
**A.** Active

**Q.** What about the Activity [18] of the same compound?
**A.** 4.61%

**Q.** What about the Activity [19] of the same compound?
**A.** 3.78%

**Q.** And the Activity [20]?
**A.** Dose-dependent effect

**Q.** What does the source list for COc1ccc(N(CC(=O)NCCCSc2ccccc2)C(=O)c2ccccc2)cc1?
**A.** Retention_time: 1.407 min; diameter of the inhibition zone (DIZ) [2]: 0 mm; diameter of the inhibition zone (DIZ) [3]: 0 mm; diameter of the inhibition zone (DIZ) [4]: 0 mm; IC50 [5]: ≥ 100 µM; diameter of the inhibition zone (DIZ) [6]: 0 mm; IC50 [7]: ≥ 100 µM; diameter of the inhibition zone (DIZ) [8]: 0 mm; diameter of the inhibition zone (DIZ) [9]: 0 mm; IC50 [10]: ≥ 100 µM; diameter of the inhibition zone (DIZ) [12]: 0 mm; Activity [21]: inactive; logP [13]: 3.1; diameter of the inhibition zone (DIZ) [14]: 0 mm; log K [15]: -0.03; diameter of the inhibition zone (DIZ) [16]: 0 mm

**Q.** For COc1ccc(N(CC(=O)NCCC[Se]c2ccccc2)C(=O)c2ccccc2)cc1, which Retention_time is on record?
**A.** 1.412 min

**Q.** What about the “diameter of the inhibition zone (DIZ)” value [2] of the same compound?
**A.** 0 mm

**Q.** And the “diameter of the inhibition zone (DIZ)” value [3]?
**A.** 18 mm

**Q.** What about the “diameter of the inhibition zone (DIZ)” value [4] of the same compound?
**A.** 0 mm

**Q.** And the IC50 [5]?
**A.** ≥ 100 µM

**Q.** And the “diameter of the inhibition zone (DIZ)” value [6]?
**A.** 0 mm

**Q.** What about the IC50 [7] of the same compound?
**A.** ≥ 100 µM

**Q.** And the “diameter of the inhibition zone (DIZ)” value [8]?
**A.** 0 mm

**Q.** And the “diameter of the inhibition zone (DIZ)” value [9]?
**A.** 0 mm

**Q.** What about the IC50 [10] of the same compound?
**A.** ≥ 100 µM

**Q.** And the “diameter of the inhibition zone (DIZ)” value [12]?
**A.** 0 mm

**Q.** What about the Activity [21] of the same compound?
**A.** inactive

**Q.** And the logP [13]?
**A.** 3.1

**Q.** And the “diameter of the inhibition zone (DIZ)” value [14]?
**A.** 0 mm

**Q.** And the “log K” value [15]?
**A.** -0.03

**Q.** What about the “diameter of the inhibition zone (DIZ)” value [16] of the same compound?
**A.** 0 mm

**Q.** Which Retention_time does the source give for COc1ccc(N(CC(=O)NCCC[Se]c2ccccc2)C(=O)/C=C/c2ccccc2)cc1 here?
**A.** 2.088 min

**Q.** What about the “diameter of the inhibition zone (DIZ)” value [2] of the same compound?
**A.** 0 mm

**Q.** And the “diameter of the inhibition zone (DIZ)” value [3]?
**A.** 0 mm

**Q.** What about the “diameter of the inhibition zone (DIZ)” value [4] of the same compound?
**A.** 0 mm

**Q.** And the IC50 [5]?
**A.** ≥ 100 µM

**Q.** What about the “diameter of the inhibition zone (DIZ)” value [6] of the same compound?
**A.** 0 mm

**Q.** What about the IC50 [7] of the same compound?
**A.** ≥ 100 µM

**Q.** What about the “diameter of the inhibition zone (DIZ)” value [8] of the same compound?
**A.** 0 mm

**Q.** What about the “diameter of the inhibition zone (DIZ)” value [9] of the same compound?
**A.** 0 mm

**Q.** And the IC50 [10]?
**A.** ≥ 100 µM

**Q.** And the “diameter of the inhibition zone (DIZ)” value [12]?
**A.** 0 mm

**Q.** What about the Activity [21] of the same compound?
**A.** inactive

**Q.** What about the logP [13] of the same compound?
**A.** 3.7

**Q.** What about the “diameter of the inhibition zone (DIZ)” value [14] of the same compound?
**A.** 0 mm

**Q.** What about the “log K” value [15] of the same compound?
**A.** 0.27

**Q.** What about the “diameter of the inhibition zone (DIZ)” value [16] of the same compound?
**A.** 0 mm
